Measured values as given in ChEMBL document CHEMBL5532683, “Design, Synthesis, and Bioevaluation of Transcriptional Enhanced Assocciated Domain (TEAD) PROTAC Degraders” (ACS Med Chem Lett, 2024).
Values belong to the compound of their own block, whether it stands above or below them. Calls of active or inactive are those of the source. The rule behind the calls is not given here.

Experiments:
[1] = system: NCI-H226; assay: Antiproliferative activity against human NCI-H226 cells incubated for 120 hrs by Celltiter-glo luminescent assay; type: functional, cell-based; settings: NCI-H226, 120 h
Procedure, shortened: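 5-day exposure of NF2-deficient NCI-H226 cells to compounds at a range of concentrations; IC50 taken as mean ± SEM of four independent replicates.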

[2] = target: T1, Protein cereblon-TEAD (Homo sapiens) (UniProt P28347+Q96SW2+Q15561+Q15562+Q99594); assay: Protac activity at CRBN/TEAD in human NCI-H226 cells at 1 to 10 uM incubated for 24 hrs by Western blot analysis; type: cell-based; settings: dose 1-10 µM
Procedure, shortened: (§1)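 NCI-H226 cells exposed 24 h to 0.1, 1 or 10 μM compound. TEAD detected with pan-TEAD antibody by Western blot and quantified as percent degradation. Mean ± SEM of three independent replicates.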

[3] = system: NCI-H226; assay: Upregulation of FBXO32 gene expression in human NCI-H226 cells incubated for 8 hrs by RT-qPCR analysis; type: functional, cell-based; settings: dose 0.5-1 µM
Procedure, shortened: (§2)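 NCI-H226 cells exposed to 0.5 or 1 μM compound for 8 h. Transcript levels measured by qPCR. Mean ± SEM of three independent replicates.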

[4] = system: NCI-H226; assay: Downregulation of NPPB gene expression in human NCI-H226 cells incubated for 8 hrs by RT-qPCR analysis; type: functional, cell-based; settings: dose 0.5-1 µM; procedure, shortened: as §2
[5] = system: NCI-H226; assay: Downregulation of CTGF gene expression in human NCI-H226 cells incubated for 8 hrs by RT-qPCR analysis; type: functional, cell-based; settings: dose 0.5-1 µM; procedure, shortened: as §2
[6] = target: T1, Protein cereblon-TEAD (Homo sapiens); assay: Protac activity at CRBN/TEAD in human NCI-H226 cells at 1 uM preincubated with thalidomide for 1 hr followed by compound addition and measured after 8 hrs by Western blot analysis; type: cell-based
Procedure, shortened: (§3)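 Rescue design: NCI-H226 cells pretreated 1 h with BafA1, MG132, thalidomide or VT107, then cotreated 8 h with compound. Protein levels measured by Western blot.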

[7] = target: Protein cereblon/Programmed cell death protein 2 (Homo sapiens) (UniProt Q96SW2+Q16342); assay: Protac activity at CRBN/PDCD2 in human NCI-H226 cells at 0.01 to 10 uM incubated for 24 hrs by Western blot analysis; type: cell-based; settings: dose 0.01-10 µM
Procedure, shortened: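 PDCD2 degradation in NCI-H226 cells after 24 h with compound at 0.01, 0.1, 1 and 10 μM, assessed by Western blot.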

[8] = target: T1, Protein cereblon-TEAD (Homo sapiens); assay: Protac activity at CRBN/TEAD in human NCI-H226 cells at 1 uM preincubated with BafA1 for 1 hr followed by compound addition and measured after 8 hrs by Western blot analysis; type: cell-based; procedure, shortened: as §3
[9] = target: Protein cereblon/Transcriptional enhancer factor TEF-4 (Homo sapiens, UniProt Q96SW2+Q15562); assay: Protac activity at CRBN (unknown origin) /Flag-tagged TEAD2 (unknown origin) transfected in HEK293T cells pretreated with cycloheximide for 2 hrs followed by compound addition and measured after 24 hrs by Western blot analysis; type: cell-based
Procedure, shortened: (§4)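 293T cells transfected separately with Flag-TEAD1, -2, -3 or -4. Pretreated 2 h with 200 μg/mL cycloheximide, then 24 h with compound at a series of concentrations. Isoform detected by anti-Flag Western blot and quantified. DC50 or maximal degradation derived. Mean ± SEM of three independent replicates.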

[10] = system: NCI-H226; assay: Downregulation of IGFBP3 gene expression in human NCI-H226 cells incubated for 8 hrs by RT-qPCR analysis; type: functional, cell-based; settings: dose 0.5-1 µM; procedure, shortened: as §2
[11] = target: T1, Protein cereblon-TEAD (Homo sapiens); assay: Protac activity at CRBN/TEAD in human NCI-H226 cells at 1 uM preincubated with MG132 for 1 hr followed by compound addition and measured after 8 hrs by Western blot analysis; type: cell-based; procedure, shortened: as §3
[12] = system: NCI-H2452; assay: Antiproliferative activity against human NCI-H2452 cells incubated for 120 hrs by Celltiter-glo luminescent assay; type: functional, cell-based; settings: NCI-H2452, 120 h
Procedure, shortened: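 NCI-H2452 cells (wild-type NF2) exposed to compound over a concentration range; IC50 estimated from the dose-response.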

[13] = target: Protein cereblon/Transcriptional enhancer factor TEF-5 (Homo sapiens) (UniProt Q96SW2+Q99594); assay: Protac activity at CRBN (unknown origin) /Flag-tagged TEAD3 (unknown origin) transfected in HEK293T cells at 9.75 to 1000 nM pretreated with cycloheximide for 2 hrs followed by compound addition and measured after 24 hrs by Western blot analysis; type: cell-based; settings: dose 9.75-1000 nM; procedure, shortened: as §4
[14] = target: Protein cereblon/Transcriptional enhancer factor TEF-1 (Homo sapiens) (UniProt P28347+Q96SW2); assay: Protac activity at CRBN (unknown origin) /Flag-tagged TEAD1 (unknown origin) transfected in HEK293T cells at 9.75 to 1000 nM pretreated with cycloheximide for 2 hrs followed by compound addition and measured after 24 hrs by Western blot analysis; type: cell-based; settings: dose 9.75-1000 nM; procedure, shortened: as §4
[15] = system: NCI-H226; assay: Downregulation of CYR61 gene expression in human NCI-H226 cells incubated for 8 hrs by RT-qPCR analysis; type: functional, cell-based; settings: dose 0.5-1 µM; procedure, shortened: as §2
[16] = target: T1, Protein cereblon-TEAD (Homo sapiens); assay: Protac activity at CRBN/TEAD in human NCI-H226 cells at 1 uM incubated for 10 to 24 hrs by Western blot analysis; type: cell-based; settings: time 10-24 hrs
Procedure, shortened: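 Time course in NCI-H226 cells: 1 μM compound for 1 to 24 h, pan-TEAD Western blot quantified. Mean ± SEM of three independent replicates.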

[17] = system: NCI-H226; assay: Downregulation of AMOTL2 gene expression in human NCI-H226 cells incubated for 8 hrs by RT-qPCR analysis; type: functional, cell-based; settings: dose 0.5-1 µM; procedure, shortened: as §2
[18] = target: Protein cereblon-TEAD; assay: Protac activity at CRBN/TEAD in human NCI-H226 cells incubated for 24 hrs by Western blot analysis; type: cell-based
Procedure, shortened: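 NCI-H226 cells exposed 24 h to compound across a broad concentration range. Pan-TEAD Western blot quantified; DC50 (half-maximal degradation concentration) derived. Mean ± SEM of three independent replicates.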

[19] = target: T1, Protein cereblon-TEAD (Homo sapiens); assay: Protac activity at CRBN/TEAD in human NCI-H226 cells at 1 uM preincubated with VT107 for 1 hr followed by compound addition and measured after 8 hrs by Western blot analysis; type: cell-based; procedure, shortened: as §3
[20] = target: T1, Protein cereblon-TEAD (Homo sapiens); assay: Protac activity at CRBN/TEAD in human NCI-H226 cells at 0.1 uM incubated for 24 hrs by Western blot analysis; type: cell-based; procedure, shortened: as §1
[21] = target: Protein cereblon/Transcriptional enhancer factor TEF-3 (Homo sapiens) (UniProt Q96SW2+Q15561); assay: Protac activity at CRBN (unknown origin) /Flag-tagged TEAD4 (unknown origin) transfected in HEK293T cells at 9.75 to 1000 nM pretreated with cycloheximide for 2 hrs followed by compound addition and measured after 24 hrs by Western blot analysis; type: cell-based; settings: dose 9.75-1000 nM; procedure, shortened: as §4
Chain of Protein cereblon/Transcriptional enhancer factor TEF-3 (Homo sapiens) (Q15561 whole entry, looked up): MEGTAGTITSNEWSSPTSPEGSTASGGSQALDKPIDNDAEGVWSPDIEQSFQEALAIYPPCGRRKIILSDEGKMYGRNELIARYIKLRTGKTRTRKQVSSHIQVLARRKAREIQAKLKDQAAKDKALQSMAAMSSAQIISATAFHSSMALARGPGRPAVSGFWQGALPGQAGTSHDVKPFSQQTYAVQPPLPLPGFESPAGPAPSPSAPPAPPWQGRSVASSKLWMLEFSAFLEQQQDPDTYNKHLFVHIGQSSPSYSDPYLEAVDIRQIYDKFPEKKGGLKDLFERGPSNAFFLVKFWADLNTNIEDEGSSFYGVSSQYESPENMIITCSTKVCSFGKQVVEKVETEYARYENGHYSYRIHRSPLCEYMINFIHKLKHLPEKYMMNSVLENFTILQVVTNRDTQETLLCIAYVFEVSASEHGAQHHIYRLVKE
Chain of Protein cereblon/Transcriptional enhancer factor TEF-3 (Homo sapiens) (Q96SW2 whole entry, looked up): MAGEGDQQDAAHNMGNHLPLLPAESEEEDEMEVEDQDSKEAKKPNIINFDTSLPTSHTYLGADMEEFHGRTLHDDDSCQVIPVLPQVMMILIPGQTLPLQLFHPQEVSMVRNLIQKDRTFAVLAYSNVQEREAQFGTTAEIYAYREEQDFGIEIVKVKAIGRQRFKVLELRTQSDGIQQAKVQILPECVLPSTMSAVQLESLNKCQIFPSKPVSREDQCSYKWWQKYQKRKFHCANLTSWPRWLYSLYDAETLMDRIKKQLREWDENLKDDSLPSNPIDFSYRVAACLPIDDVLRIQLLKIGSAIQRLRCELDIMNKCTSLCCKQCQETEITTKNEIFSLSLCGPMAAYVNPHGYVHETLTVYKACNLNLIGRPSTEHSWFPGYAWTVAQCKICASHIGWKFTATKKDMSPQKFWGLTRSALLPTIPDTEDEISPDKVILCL

T1 sequence (Q15562 whole entry partner): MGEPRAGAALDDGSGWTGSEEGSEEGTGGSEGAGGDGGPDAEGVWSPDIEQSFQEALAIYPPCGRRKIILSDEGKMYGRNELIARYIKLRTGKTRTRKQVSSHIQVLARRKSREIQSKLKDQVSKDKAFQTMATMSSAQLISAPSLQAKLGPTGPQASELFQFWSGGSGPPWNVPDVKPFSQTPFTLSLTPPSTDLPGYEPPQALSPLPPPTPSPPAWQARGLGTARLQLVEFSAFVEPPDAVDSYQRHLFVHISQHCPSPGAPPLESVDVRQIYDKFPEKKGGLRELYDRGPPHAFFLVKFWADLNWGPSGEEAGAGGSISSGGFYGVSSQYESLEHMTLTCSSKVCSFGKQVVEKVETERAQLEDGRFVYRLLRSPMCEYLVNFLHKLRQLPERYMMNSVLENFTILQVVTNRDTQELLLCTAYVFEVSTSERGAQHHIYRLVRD
T1 sequence (Q96SW2 whole entry partner): as the sequence (Q96SW2 whole entry, looked up) above
T1 sequence (Q99594 2-435 partner limits assumed): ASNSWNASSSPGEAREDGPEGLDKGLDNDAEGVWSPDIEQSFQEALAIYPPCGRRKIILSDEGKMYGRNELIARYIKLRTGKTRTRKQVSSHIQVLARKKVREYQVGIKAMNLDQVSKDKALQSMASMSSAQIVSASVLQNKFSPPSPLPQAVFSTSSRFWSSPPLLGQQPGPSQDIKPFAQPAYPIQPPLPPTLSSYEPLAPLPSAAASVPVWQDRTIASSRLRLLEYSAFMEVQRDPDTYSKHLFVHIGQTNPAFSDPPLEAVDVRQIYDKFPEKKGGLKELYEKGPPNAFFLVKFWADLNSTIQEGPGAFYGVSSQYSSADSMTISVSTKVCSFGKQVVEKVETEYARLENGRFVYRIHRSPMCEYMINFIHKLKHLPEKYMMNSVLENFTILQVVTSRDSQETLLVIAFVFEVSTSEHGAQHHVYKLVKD
T1 sequence (P28347 whole entry): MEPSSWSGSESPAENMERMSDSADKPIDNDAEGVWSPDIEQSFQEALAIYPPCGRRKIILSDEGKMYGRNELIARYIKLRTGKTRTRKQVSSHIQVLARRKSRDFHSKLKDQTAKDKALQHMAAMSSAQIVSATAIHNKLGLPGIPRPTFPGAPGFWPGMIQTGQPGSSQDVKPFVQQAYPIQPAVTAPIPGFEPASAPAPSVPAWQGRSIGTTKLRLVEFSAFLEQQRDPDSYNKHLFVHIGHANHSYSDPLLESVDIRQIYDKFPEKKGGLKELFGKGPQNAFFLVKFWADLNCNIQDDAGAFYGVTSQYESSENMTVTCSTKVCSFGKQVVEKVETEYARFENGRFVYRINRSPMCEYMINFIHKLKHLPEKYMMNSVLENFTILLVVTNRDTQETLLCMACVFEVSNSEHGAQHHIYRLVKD
T1 sequence (Q15561 whole entry partner): as the sequence (Q15561 whole entry, looked up) above
Chain of Protein cereblon/Transcriptional enhancer factor TEF-5 (Homo sapiens) (Q96SW2 whole entry, looked up): as the sequence (Q96SW2 whole entry, looked up) above
Chain of Protein cereblon/Transcriptional enhancer factor TEF-5 (Homo sapiens) (Q99594 whole entry, looked up): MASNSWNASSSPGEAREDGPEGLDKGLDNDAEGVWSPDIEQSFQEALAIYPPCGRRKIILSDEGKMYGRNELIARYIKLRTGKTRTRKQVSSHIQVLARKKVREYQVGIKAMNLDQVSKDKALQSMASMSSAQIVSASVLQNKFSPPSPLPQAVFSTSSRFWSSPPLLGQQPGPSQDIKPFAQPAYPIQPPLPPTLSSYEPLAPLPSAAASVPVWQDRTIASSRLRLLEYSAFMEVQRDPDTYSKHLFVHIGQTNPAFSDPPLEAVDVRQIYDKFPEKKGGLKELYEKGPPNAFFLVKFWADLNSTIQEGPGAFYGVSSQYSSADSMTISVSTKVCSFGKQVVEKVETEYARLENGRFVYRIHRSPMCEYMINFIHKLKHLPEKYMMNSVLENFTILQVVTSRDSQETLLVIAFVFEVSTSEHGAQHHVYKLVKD
Chain of Protein cereblon/Transcriptional enhancer factor TEF-4 (Q96SW2 whole entry, canonical isoform): as the sequence (Q96SW2 whole entry, looked up) above
Chain of Protein cereblon/Transcriptional enhancer factor TEF-4 (Q15562 whole entry, canonical isoform): as the sequence (Q15562 whole entry partner) above
Chain of Protein cereblon/Transcriptional enhancer factor TEF-1 (Homo sapiens) (P28347 whole entry, looked up): as the sequence (P28347 whole entry) above
Chain of Protein cereblon/Transcriptional enhancer factor TEF-1 (Homo sapiens) (Q96SW2 whole entry, looked up): as the sequence (Q96SW2 whole entry, looked up) above
Chain of Protein cereblon/Programmed cell death protein 2 (Homo sapiens) (Q16342 whole entry, looked up): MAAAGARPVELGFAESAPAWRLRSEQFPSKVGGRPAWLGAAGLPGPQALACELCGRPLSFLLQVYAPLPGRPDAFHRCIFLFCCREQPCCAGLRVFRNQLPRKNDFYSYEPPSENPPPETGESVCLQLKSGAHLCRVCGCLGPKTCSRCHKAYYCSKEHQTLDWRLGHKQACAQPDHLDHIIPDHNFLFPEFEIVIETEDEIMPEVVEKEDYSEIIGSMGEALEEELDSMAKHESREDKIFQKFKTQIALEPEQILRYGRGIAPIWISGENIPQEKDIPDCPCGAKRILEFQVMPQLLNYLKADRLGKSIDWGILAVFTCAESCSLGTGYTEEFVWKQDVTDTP
Chain of Protein cereblon/Programmed cell death protein 2 (Homo sapiens) (Q96SW2 whole entry, looked up): as the sequence (Q96SW2 whole entry, looked up) above

SMILES: C[C@H](NC(=O)c1ccc2c(-c3ccc(C(F)(F)F)cc3)cccc2c1)c1cccc(NCCCCCNc2cccc3c2C(=O)N(C2CCC(=O)NC2=O)C3=O)n1 (some centres undefined)
IC50 [1]: 810 nM

SMILES: C[C@H](NC(=O)c1ccc2c(-c3ccc(C(F)(F)F)cc3)cccc2c1)c1cccc(NCCOCCOCCNc2cccc3c2C(=O)N(C2CCC(=O)NC2=O)C3=O)n1 (some centres undefined)
IC50 [1]: 290 nM
Activity [2]: Active

SMILES: C[C@H](NC(=O)c1ccc2c(-c3ccc(C(F)(F)F)cc3)cccc2c1)c1cccc(NCCCCCCCCNc2cccc3c2C(=O)N(C2CCC(=O)NC2=O)C3=O)n1 (some centres undefined)
IC50 [1]: 5110 nM

SMILES: C[C@H](NC(=O)c1ccc2c(-c3ccc(C(F)(F)F)cc3)cccc2c1)c1cccc(NCCOCCOCCOCCNc2ccc3c(c2)C(=O)N(C2CCC(=O)NC2=O)C3=O)n1 (some centres undefined)
IC50 [1]: 230 nM
Activity [2]: Active

SMILES: C[C@H](NC(=O)c1ccc2c(-c3ccc(C(F)(F)F)cc3)cccc2c1)c1cccc(N)n1
IC50 [1]: 30 nM

SMILES: C[C@H](NC(=O)c1ccc2c(-c3ccc(C(F)(F)F)cc3)cccc2c1)c1cccc(NCCOCCNc2cccc3c2C(=O)N(C2CCC(=O)NC2=O)C3=O)n1 (some centres undefined)
IC50 [1]: 340 nM

SMILES: C[C@H](NC(=O)c1ccc2c(-c3ccc(C(F)(F)F)cc3)cccc2c1)c1cccc(NCCOCCOCCOCCNc2cccc3c2C(=O)N(C2CCC(=O)NC2=O)C3=O)n1 (some centres undefined)
IC50 [1]: 260 nM
Activity [2]: Active
DC50 [18]: 39.7 nM
Activity [20]: 45.1%

SMILES: C[C@H](NC(=O)c1ccc2c(-c3ccc(C(F)(F)F)cc3)cccc2c1)c1cccc(NCCCCCCNc2cccc3c2C(=O)N(C2CCC(=O)NC2=O)C3=O)n1 (some centres undefined)
IC50 [1]: 1150 nM

Now from value to compound, other results behind:

IC50 [1]: 940 nM
SMILES: C[C@H](NC(=O)c1ccc2c(-c3ccc(C(F)(F)F)cc3)cccc2c1)c1cccc(NCCCNc2cccc3c2C(=O)N(C2CCC(=O)NC2=O)C3=O)n1 (some centres undefined)

IC50 [1]: 210 nM
Activity [2]: Active
Activity [6]: inactive
Activity [8]: Active
DC50 [9]: 54.1 nM
Activity [11]: inactive
IC50 [12]: > 10000 nM
Activity [13]: inactive
Emax [14]: 40%
Activity [16]: Active
DC50 [18]: 32.7 nM
Activity [19]: inactive
Activity [20]: 42.4%
Activity [21]: inactive
SMILES: C[C@H](NC(=O)c1ccc2c(-c3ccc(C(F)(F)F)cc3)cccc2c1)c1cccc(NCCOCCOCCNc2ccc3c(c2)C(=O)N(C2CCC(=O)NC2=O)C3=O)n1 (some centres undefined)
Activity [3]: Active
Activity [4]: Active
Activity [5]: Active
Activity [7]: inactive
Activity [10]: Active
Activity [15]: Active
Activity [17]: Active

IC50 [1]: 2650 nM
SMILES: C[C@H](NC(=O)c1ccc2c(-c3ccc(C(F)(F)F)cc3)cccc2c1)c1cccc(NCCCCCCCNc2cccc3c2C(=O)N(C2CCC(=O)NC2=O)C3=O)n1 (some centres undefined)

IC50 [1]: 1510 nM
SMILES: C[C@H](NC(=O)c1ccc2c(-c3ccc(C(F)(F)F)cc3)cccc2c1)c1cccc(NCCNc2cccc3c2C(=O)N(C2CCC(=O)NC2=O)C3=O)n1 (some centres undefined)

IC50 [1]: 350 nM
SMILES: C[C@H](NC(=O)c1ccc2c(-c3ccc(C(F)(F)F)cc3)cccc2c1)c1cccc(NCCOCCNc2ccc3c(c2)C(=O)N(C2CCC(=O)NC2=O)C3=O)n1 (some centres undefined)

IC50 [1]: 1180 nM
SMILES: C[C@H](NC(=O)c1ccc2c(-c3ccc(C(F)(F)F)cc3)cccc2c1)c1cccc(NCCCCNc2cccc3c2C(=O)N(C2CCC(=O)NC2=O)C3=O)n1 (some centres undefined)
